Screens: PubChem, several laboratories
Only some compounds are listed: those with a hit (about 4.1% of all), similar ones and a draw of the others.
KCNK9 block: blocks the human KCNK9 two-pore domain potassium channel | Q9NPC2 | HEK293 KCNK9, FluxOR thallium flux fluorescence; active compounds read low | B-score at 10 µM | hit rate 1.2% among 310,000;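 active means ratio B-score over 3 SD below the library mean, with starting fluorescence within 5 SD of its mean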;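 further: negative B-score means less thallium flux so channel inhibition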
KCNQ1 inh: inhibitors of human KCNQ1 potassium channel; hit rate 1.3% among 310,000; CHO-K1 KCNQ1, FluxOR thallium flux fluorescence; active compounds read high; P51787; B-score at 10 µM; AID 2642;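 active means compounds whose thallium flux B-score, printed positive for inhibition, exceeds three library SD while starting fluorescence stays within three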;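 further: channel opened by potassium depolarization with thallium stimulus after 20 min compound exposure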
KCNK3 block: human KCNK3 channel inhibition, primary screen; B-score at 10 µM; CHO-KCNK3 thallium flux, FluxOR fluorescence; active compounds read low; hit rate 0.84% among 340,000; O14649;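 active means B-score under library mean minus 4 SD, starting fluorescence ratio at most library mean plus 5 SD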;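 further: more negative B-score means stronger inhibition of thallium flux through KCNK3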
hERG rescue: hERG (human) protection from proarrhythmic block | activation (rescue from dofetilide block), less the hit threshold, % at 10 µM | hit rate 0.51% among 310,000 | CHO-hERG, FluxOR thallium flux, dofetilide IC70 present | Q12809 | AID 1511;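 active means activation above the mean of controls blocked by dofetilide plus 5 SD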;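 further: thallium influx through hERG after potassium depolarization seen as dye fluorescence rise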
KCNQ1 pot: human KCNQ1 channel potentiation or activation | CHO-K1 KCNQ1, thallium flux FluxOR fluorescence; active compounds read high | B-score at 10 µM | hit rate 0.35% among 310,000 | AID 2648;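 active means fluorescence ratio B-score, a plate-corrected score, at least three library SD, with initial intensity B-score within 5 SD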
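assay system = KCNQ1-transfected CHO-K1 cells | medium = assay buffer with matched DMSO | probe or stimulus = depolarizing K+/Tl+ stimulus, K2SO4 and Tl2SO4 each 12.5 mM in 5x stock | dosing = single dose | incubation = dye 90 min, compound 20 min, room temperature | detection = kinetic FluxOR fluorescence, 10 s baseline plus 110 s post-stimulus | evaluation = ratio B score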
Cl transport mod: modulators of human KCC2 chloride dependent transport; AID 1456; KCC2 cells, thallium flux FluoZin-2 fluorescence; Q9H2X9; B-score of Tl+ flux slope (higher = more flux/activation; lower = inhibition) at 10 µM; hit rate 2.2% among 190,000;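 active means thallium flux slope and its plate-corrected score both differing from the plate sample mean at a set confidence after two filtering rounds, in either direction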;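 further: slope of fluorescence scaled to starting intensity during 10 to 20 s after thallium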
KCC2 sec1: confirmation of human KCC2 transport modulators | normalised thallium flux (F/F0 slope) at 10 µM | AID 1713 | hit rate 15% among 3,700 | shares compounds with Cl transport mod | HEK293-KCC2, thallium flux, FluoZin2 fluorescence; active compounds read high;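 active means thallium flux slope above the same plate's solvent-only control mean plus 3 SD; inconclusive means the two replicate wells disagree; inactive means no significant difference from solvent-only control wells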
KCC2 bumet counter: bumetanide-insensitive thallium flux in KCC2 cells with ouabain, counter-screen. HEK293-KCC2 + bumetanide/ouabain, thallium flux FluoZin2; active compounds read high. hit rate 49% among 3,700. shares compounds with Cl transport mod. AID 1714. normalized thallium flux at 10 µM;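 active means thallium entry rate above the same plate's blocked-transporter control wells by more than 3 SD; inconclusive means the two repeat wells disagree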;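 further: raw slope of fluorescence over initial fluorescence between 10 and 20 s after thallium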
KCC2 secondary2: KCC2 (human) modulation, second secondary assay. shares compounds with Cl transport mod. HEK293-KCC2, thallium flux FluoZin2 fluorescence; actives lie on both sides; F/F0 rise rate, 10–20 s post-thallium. normalized thallium flux at 10 µM. hit rate 23% among 3,700. AID 1715;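 active means thallium flux slope more than 3 SD above or below the plate's solvent-only control mean, mostly below; inconclusive means the two repeat wells disagreed; inactive means no significant shift from solvent-only controls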;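 further: raw slope with 0.1% DMSO as baseline and bumetanide as block control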
HEK counter1: counter-screen for KCC2 modulators: effect in parental HEK293 cells; shares compounds with Cl transport mod; thallium flux FluoZin2, ouabain; baseline-ratio fluorescence slope, 10–20 s after thallium; thallium flux rate (normalised fluorescence) at 10 µM; hit rate 46% among 3,700;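 active means thallium flux rate significantly above the same plate's solvent-only control wells, beyond their mean plus 3 SD; inconclusive means the two replicate wells gave conflicting results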
KCC2 retest ouab: confirmation of human KCC2 modulators with ouabain. shares compounds with Cl transport mod. raw Tl+ flux slope (below DMSO = inhibition, above = activation) at 10 µM. hit rate 48% among 3,700. HEK293-KCC2, thallium flux FluoZin2 fluorescence; bidirectional: low = inhibitor, high = activator;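 active means thallium flux slope beyond 3 SD from same-plate DMSO control mean in most replicates, usually higher, sometimes lower; inconclusive means repeat tests gave conflicting results; inactive means no significant difference from controls in most replicates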;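 further: slope of initial-normalized fluorescence between seconds 10 and 20 after thallium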
HEK293 Tl flux2: acts in parental HEK cells, second KCC2 counter-screen | shares compounds with Cl transport mod | HEK293 parental, thallium flux FluoZin-2 fluorescence slope | thallium flux slope at 10 µM | hit rate 33% among 3,700;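 active means thallium flux slope above the same plate's solvent-control mean plus 3 SD in both duplicate wells; inconclusive means duplicate wells that disagreed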;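 further: run without ouabain in cells lacking the KCC2 cotransporter; slope of fluorescence scaled to its starting value between 10 and 20 s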
* hit, by the source's call; i = inactive; ? = inconclusive; . = not tested or not shown.

SMILES	KCNK9 block	KCNQ1 inh	KCNK3 block	hERG rescue	KCNQ1 pot	Cl transport mod	KCC2 sec1	KCC2 bumet counter	KCC2 secondary2	HEK counter1	KCC2 retest ouab	HEK293 Tl flux2
Cc1cc2nc(N3C(=O)CNC3=S)sc2cc1C	i	i	i	-5.2	i	19*	0.0188*	0.0579*	0.038	0.0257*	0.0406*	0.015*
O=[N+]([O-])c1ccc(O)c(C2=NNC(c3ccccc3F)C2)c1 (stereo not drawn)	i	i	i	-17.4	i	27.7*	0.0094	0.0341*	0.0313	0.0255*	0.0323*	?
Cc1ccc(-n2nc(C(=O)c3ccccc3)n3c(=O)c(Cc4ccccc4)nnc23)cc1	i	i	i	-17.5	i	1.81	.	.	.	.	.	.
CSc1ccccc1OCc1cc(C(=O)NCCc2ccco2)no1	i	i	i	-8.9	i	.	.	.	.	.	.	.
O=C(/C(=C\c1ccccc1)c1nc2ccccc2[nH]1)c1ccc(Cl)cc1	i	i	i	-8.9	i	1.18	.	.	.	.	.	.
O=C(CN1C(=O)C2C3C=CC(C3)C2C1=O)NCCN1CCCc2ccccc21 (stereo not drawn)	i	i	i	-1.3	i	4.55*	0.00761	0.00596	0.0306	0.00687	0.0208	0.00962
Cc1noc(C)c1S(=O)(=O)Nc1ccc(C(=O)NC2CCCCCC2)cc1	i	i	i	-9.6	i	-4.21*	?	0.00651	0.0318	0.00795	0.0225	0.0109
COc1ccc2c(c1)sc1nc(-c3ccccc3)cn12	i	i	i	-6.6	i	-0.405	.	.	.	.	.	.
Cc1cc(C)cc(NC(=O)c2ccc(NC(=O)C3C4CC5OC(=O)C3C5C4)cc2)c1 (stereo not drawn)	i	i	i	-13.0	i	0.17	.	.	.	.	.	.
COc1cccc(CNC(=O)CN2C(=O)COc3ccc(S(=O)(=O)N4CCCCC4)cc32)c1	i	i	i	-7.7	i	.	.	.	.	.	.	.
Cn1cc(C(=O)C(=O)N2CCCc3ccccc32)c2ccccc21	i	i	i	4.3	i	-4.35*	0.0165	0.00506	0.0243*	0.00665	0.0125	0.0094
O=C(NC1CCCC1)C(c1ccncc1)N(Cc1ccco1)C(=O)c1ccc(-c2ccccc2)[nH]1 (stereo not drawn)	i	i	i	-24.7	i	-3.33*	0.00711	?	0.0237*	0.00739	?	0.0112
O=C(CSc1nc2ccc(N3CCOCC3)cc2c(=O)n1CCc1ccccc1)NCC1CCCO1 (stereo not drawn)	i	i	i	-18.8	i	6.75*	0.0163	0.0159*	0.029	0.00897*	0.0174	0.013*
FC(F)(F)c1ccc(Cl)c(NC(=S)N/N=C/c2ccccc2C(F)(F)F)c1	i	i	i	-2.4	i	4.86*	0.0073	0.0144*	?	0.0143*	?	0.0131*
CC(=O)NC1CSCC1OC(C)=O (stereo not drawn)	i	i	i	-6.8	i	.	.	.	.	.	.	.
O=C1c2ccccc2NC(c2ccc(Cl)cc2Cl)N1O (stereo not drawn)	i	i	i	-1.8	i	3.84*	0.0102	0.0209*	0.0315	0.00946*	0.0214	0.00971
Cc1ccc2c(c1)N(C(=O)CCC(=O)N1CCN(c3ccccn3)CC1)CC(C)O2 (stereo not drawn)	i	i	i	-10.8	i	.	.	.	.	.	.	.
